Screening data from PubChem.
The list is not random: actives were taken first. Their share in the collection is about 3.3%.
Jurkat viability – cytotoxic compounds reducing Jurkat cell viability; Jurkat E6.1 viability, ATP luminescence, 48 h; 56,000 tested, 1.2% active; inhibition, % at 4 µM;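 active means inhibition above the mean inhibition of all tested compounds plus 3 SD, cut at about 28% in these data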
HEK293 NFkB inh – lowers PMA/ionomycin-induced NF-kB signal in HEK293 cells; inhibition, % at 3 µM; HEK-293 NF-kB luciferase reporter, luminescence; 62,000 tested, 0.21% active;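 active means inhibition above the mean of all tested compounds plus 3 SD, cut at about 40% in these data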;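 further: 0% = stimulated DMSO wells and 100% = 10 µM reference inhibitor 5653914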
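Signal: luciferase luminescence; Material: HEK-293 cells with stable firefly luciferase reporter driven by four HIV NF-kB elements; Probe or stimulus: PMA with ionomycin; Replication: tested once; Times: 1 h compound pretreatment, then 16 h stimulation at 37 °C, 5% CO2; Benchmarks: DMSO and 10 µM reference inhibitor; Evaluation: per-plate % inhibition versus controls.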
5HT1a ag – activates the human 5-HT1a serotonin receptor | P08908 | CHO 5-HT1a Ga15 NFAT-bla reporter, FRET ratio; 0% basal, 100% maximal reference agonist | activation, % at 10 µM | 65,000 tested, 0.56% active | AID 567;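 active means activation above the screen-wide mean activation plus 3 SD, cut at about 19% in these data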;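 further: 0% = DMSO wells and 100% = 5-CT at EC100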
Target sequence (P08908 whole entry, looked up): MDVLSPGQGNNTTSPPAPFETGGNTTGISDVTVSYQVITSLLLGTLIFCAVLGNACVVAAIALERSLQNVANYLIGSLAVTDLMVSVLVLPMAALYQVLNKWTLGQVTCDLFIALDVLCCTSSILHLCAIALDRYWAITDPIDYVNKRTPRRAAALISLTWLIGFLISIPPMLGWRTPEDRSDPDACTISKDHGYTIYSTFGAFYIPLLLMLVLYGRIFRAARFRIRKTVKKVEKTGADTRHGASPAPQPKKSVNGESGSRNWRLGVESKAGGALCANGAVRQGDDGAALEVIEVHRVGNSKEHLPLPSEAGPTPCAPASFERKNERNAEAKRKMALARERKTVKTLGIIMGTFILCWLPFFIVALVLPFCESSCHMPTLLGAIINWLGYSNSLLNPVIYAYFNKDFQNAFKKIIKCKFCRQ
5HT1a antag – blocks the human serotonin 5-HT1a receptor | 62,000 tested, 0.68% active | inhibition, % at 10 µM | CHO 5-HT1a Ga15 NFAT-bla reporter, antagonist mode;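 active means inhibition above the mean of all tested compounds plus 3 SD, cut at about 43% in these data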;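 further: receptor stimulated by 5-CT agonist at 100 nM near EC80; beta-lactamase reporter measured by ratiometric fluorescence of a cleavable substrate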
HTR1E antagonist – 5-HT1E (human) receptor antagonism; CHO 5-HT1E Ga15 NFAT-bla reporter, FRET, antagonist; inhibition, % at 6 µM; 65,000 tested, 0.99% active; AID 571;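 active means inhibition above a set limit, the mean inhibition across every tested compound plus 3 SD, cut at about 29% in these data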;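 further: signal is the 460 over 535 nm emission ratio of beta-lactamase substrate; 0% = agonist plus DMSO wells and 100% = wells without agonist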
HTR1E agonist – 5-HT1E (human) receptor agonism | CHO 5-HT1E Ga15 NFAT-bla reporter, FRET; 0% DMSO wells, 100% control agonist wells | activation, % at 6 µM | 65,000 tested, 0.69% active | AID 574;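 active means activation above a set limit, the screen-wide mean activation plus 3 SD, cut at about 8.5% in these data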;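 further: 100% = positive control agonist at 1 µM giving full maximal response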
* marks the source's active call; other numbers are inactive results.

Screening COc1ccccc1C(=O)N1CCc2ccccc21 returned Jurkat viability -4.2, HEK293 NFkB inh 0.9, 5HT1a ag -4.2, 5HT1a antag 7.4, HTR1E antagonist -1.2 and HTR1E agonist 20.4*.
O=C(NCCN1CCOCC1)NC1(C(F)(F)F)Oc2ccc(Cl)cc2O1 (stereo not drawn) was read as Jurkat viability 79.6*, HEK293 NFkB inh 15.7, 5HT1a ag -2.4, 5HT1a antag 17.7, HTR1E antagonist 4.7 and HTR1E agonist -0.2.
CCCCCn1c(N2CCOCC2)nc2c1c(=O)n(CC(N)=O)c(=O)n2C was read as Jurkat viability -1.1, HEK293 NFkB inh 10.9, 5HT1a ag 1.4, 5HT1a antag 7.6, HTR1E antagonist 6.5 and HTR1E agonist -1.0.
CCCCn1nc(NC(=O)c2cccs2)c2cc3cc(OC)ccc3nc21 was read as Jurkat viability -0.6, HEK293 NFkB inh 8.3, 5HT1a ag 21.8*, 5HT1a antag 0.5, HTR1E antagonist 19.5 and HTR1E agonist 4.5.
CCCCS(=O)(=O)/C=C\C=C/S(=O)(=O)CCCC was read as HEK293 NFkB inh 24.8, 5HT1a ag -8.8, 5HT1a antag 102.0*, HTR1E antagonist 107.3* and HTR1E agonist -1.6.
`CCOc1ccccc1N1CC(O)=C(c2nc3ccccc3s2)C1=N` gave Jurkat viability 78.2*, HEK293 NFkB inh 29.8, 5HT1a ag -1.7, 5HT1a antag 26.7, HTR1E antagonist 9.1 and HTR1E agonist -0.6.
Screening Cc1occc1-c1nnc(SCC(=O)NC(C)(C)C)n1C(C)c1ccccc1 (stereo not drawn) returned Jurkat viability 4.3, HEK293 NFkB inh 11.9, 5HT1a ag 1.1, 5HT1a antag 10.1, HTR1E antagonist -0.3 and HTR1E agonist 43.2*.
Screening C=C(C)CSc1nc2c(c(=O)[nH]c(=O)n2C)n1CCC(C)C returned Jurkat viability 11.2, HEK293 NFkB inh 19.2, 5HT1a ag -0.6, 5HT1a antag -7.2, HTR1E antagonist 19.8 and HTR1E agonist -0.1.
For CSc1nc2ccc(NS(=O)(=O)c3ccc4c(c3)OCCO4)cc2s1 the results were HEK293 NFkB inh 16.5, 5HT1a ag -3.0, 5HT1a antag -3.3, HTR1E antagonist -3.2 and HTR1E agonist -1.4.
Screening Brc1ccc(C2=Nn3c(nnc3-c3ccncc3)SC2)cc1 returned Jurkat viability -0.7, HEK293 NFkB inh 34.0, 5HT1a ag -3.8, 5HT1a antag 10.7, HTR1E antagonist 1.2 and HTR1E agonist -0.5.
Screening COc1ccc(Nc2nc(Nc3ccc(OC)cc3)nc(-n3[nH]c(=O)c(C)c3C)n2)cc1 returned 5HT1a ag 34.5*, HTR1E antagonist -34.1 and HTR1E agonist 14.8*.
For O=C(c1c(Cl)nc2sccn12)N1CCN(c2cccc(Cl)c2)CC1 the results were HEK293 NFkB inh 39.4, 5HT1a ag -3.3, 5HT1a antag 23.8, HTR1E antagonist 41.9* and HTR1E agonist -1.3.
Screening CCC(C)[C@@H](NC(=O)OC(C)(C)C)c1nnc(S(=O)(=O)Cc2cccc(C)c2)o1 (stereo partly drawn) returned Jurkat viability 9.1, HEK293 NFkB inh -2.2, 5HT1a ag 3.9, 5HT1a antag 50.8*, HTR1E antagonist -3.5 and HTR1E agonist 2.5.
Screening c1ccc(/N=C2\N=C(Nc3ccccn3)c3ccccc32)nc1 returned Jurkat viability 49.9*, HEK293 NFkB inh -2.7, 5HT1a ag -1.8, 5HT1a antag 5.6, HTR1E antagonist 13.2 and HTR1E agonist 1.5.
`O=C(COc1cc(Cl)c(Cl)cc1Cl)Nn1cnnc1` gave Jurkat viability -1.4, HEK293 NFkB inh 13.6, 5HT1a ag -3.9, 5HT1a antag -3.2, HTR1E antagonist -2.3 and HTR1E agonist 0.6.
For CNc1nc(C)c(C(=O)OCc2ccccc2)s1 the results were Jurkat viability 66.5*, HEK293 NFkB inh 4.9, 5HT1a ag 0.1, 5HT1a antag -0.9, HTR1E antagonist 10.0 and HTR1E agonist -0.3.
`COc1cccc(C2c3c(oc4ccc(Cl)cc4c3=O)C(=O)N2c2cc(C)on2)c1OC` (stereo not drawn) gave Jurkat viability 2.3, HEK293 NFkB inh 27.8, 5HT1a ag -0.2, 5HT1a antag -0.5, HTR1E antagonist -2.9 and HTR1E agonist 0.9.
For O=C(Nc1ccc2c(c1)OCCO2)c1ccc(NC(=O)C2CCCO2)cc1 (stereo not drawn) the results were HEK293 NFkB inh 18.0, 5HT1a ag 0.4, 5HT1a antag 8.0, HTR1E antagonist -6.1 and HTR1E agonist 0.0.
`CCOC(=O)CC(/C(C)=N\O)c1ccccc1` (stereo not drawn) gave Jurkat viability 7.2, HEK293 NFkB inh 21.8, 5HT1a ag -1.9, 5HT1a antag 16.7, HTR1E antagonist 6.9 and HTR1E agonist 40.3*.
`COCCN1C(=O)C(CC(=O)Nc2ccc(C(C)=O)cc2)SC1=Nc1ccccc1` (stereo not drawn) gave Jurkat viability -5.4, HEK293 NFkB inh 8.7, 5HT1a ag 172.4*, 5HT1a antag 4.2, HTR1E antagonist 1.4 and HTR1E agonist -0.1.
Screening C#Cc1ccc(C(=O)Nc2cc(C(N)=O)ccc2N2CCOCC2)cc1 returned Jurkat viability 11.2, HEK293 NFkB inh 11.7, 5HT1a ag -0.3, 5HT1a antag -4.6, HTR1E antagonist 12.4 and HTR1E agonist -1.9.
`COc1ccccc1N1CCN(C/C(C)=C/c2ccccc2)CC1` gave Jurkat viability 10.8, HEK293 NFkB inh 10.8, 5HT1a ag -3.1, 5HT1a antag 83.6*, HTR1E antagonist -4.0 and HTR1E agonist 7.0.
For O=C(c1cccc(Cl)c1)N1CCN(C(=O)c2ccccc2F)CC1 the results were 5HT1a ag 1.8, HTR1E antagonist -0.7 and HTR1E agonist 0.6.
For COC(=O)c1cc(N2C(=O)C3C(C2=O)C2(C)C=CC3(C)O2)ccc1Cl (stereo not drawn) the results were Jurkat viability 10.2, HEK293 NFkB inh 9.1, 5HT1a ag 0.9, 5HT1a antag -2.5, HTR1E antagonist 2.5 and HTR1E agonist -0.6.
`Cc1ccc2c(c1)nnn2C1CCN(S(C)(=O)=O)CC1` gave Jurkat viability -4.9, HEK293 NFkB inh 9.5, 5HT1a ag -0.3, 5HT1a antag -13.1, HTR1E antagonist 2.5 and HTR1E agonist -0.5.
`CCOc1nc(Nc2ccc(-c3nc4ccccc4o3)cc2)nc(N2CCOCC2)n1` gave Jurkat viability 2.0, HEK293 NFkB inh 11.5, 5HT1a ag -0.1, 5HT1a antag -9.9, HTR1E antagonist 7.5 and HTR1E agonist 0.8.
`COc1cccc(OC)c1-c1nn2c(-c3cc(-c4ccccc4)n[nH]3)nnc2s1` gave Jurkat viability 66.0*, HEK293 NFkB inh 11.9, 5HT1a ag -4.4, 5HT1a antag 11.2, HTR1E antagonist 10.1 and HTR1E agonist 1.1.
For CCCN(CCC)S(=O)(=O)c1ccc(C(=O)Nc2nnc(-c3cccc(OC)c3)o2)cc1 the results were Jurkat viability 10.0, HEK293 NFkB inh 45.2*, 5HT1a ag -0.9, 5HT1a antag 9.6, HTR1E antagonist -7.8 and HTR1E agonist 0.0.
